Measurements: paper PMC5439940 (International Journal of Nanomedicine, 2017)

Assays:
[1] = Plasma retention of liposomal MTX-DG versus intact MTX in mice; assay type: in vivo; details: IV
How it was run: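 Female F1(CBA × C57BL/6) mice, 20–22 g, 6–8 weeks old, received 10 mg/kg free parent drug or an equivalent liposomal prodrug dose IV by tail vein (0.2 mL). Groups of n=3 were decapitated at set times and serum collected at 600×g for 10 min. Drug was measured by RP-HPLC after HClO4 deproteinisation; prodrug by RP-HPLC with UV detection at 313 nm. Both were calibrated against spiked or extracted control serum.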

[2] = test system: ASF-LL T-cell leukemic lymphoma; assay: Antitumor effect in transplanted mouse T-cell leukemic lymphoma; assay type: in vivo
How it was run: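 A/Sn female mice aged 6 or 12 months, one experiment per age, received 10^6 ASF-LL cells SC on day 0. Groups of n=6 got IV free parent drug (10 mg/kg) or an equivalent liposomal prodrug dose in 0.2 mL PBS/1 mM EDTA, pH 7.0, on days 3, 5, 10 and 12. Controls got vehicle. Daily survival monitoring; euthanasia at >20% weight loss and/or food rejection. Mean ± SD, Student's t-test.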

A549 or CoLo-357 cells = assay type: cell-based, human; details: for Effect of inhibitor on liposome accumulation/binding: preincubation with inhibitor, then liposomes 100 μM total lipids, 37°C

## CN(Cc1cnc2nc(N)nc(N)c2n1)c1ccc(C(=O)N[C@@H](CCC(=O)O)C(=O)O)cc1 [MTX, Methotrexate]
[1]
  t1/2α and t1/2β of MTX relative to MTX-DG (times lower): approximately 4 times
[2]; both experiments, 10 mg/kg MTX or equivalent IV on days 3, 5, 10, 12
  Delay of palpable lymphoma appearance and tumor growth vs controls: significant delay in palpable lymphoma appearance
[2]; first experiment, mice aged 6 months, 4 IV injections, days 3, 5, 10, 12
  Increase in the mean life span vs control group: 23%
[2]; second experiment, mice aged 12 months, 4 IV injections
  Toxicity / tolerability in old recipient mice: pronounced toxicity

## CN(C)CCCN1c2ccccc2Sc2ccc(Cl)cc21 [chlorpromazine]
A549 or CoLo-357 cells
  Effect of inhibitor on liposome accumulation/binding: concentration-dependent decrease in liposome accumulation

## COc1cc2c(c(OC)c1OC)-c1ccc(OC)c(=O)cc1[C@@H](NC(C)=O)CC2 [colchicine]
A549 or CoLo-357 cells
  Effect of inhibitor on liposome accumulation/binding: elusive effects

## C=C1[C@@H](C)[C@H]2[C@H](Cc3ccccc3)NC(=O)[C@]23OC(=O)/C=C/[C@H](O)CCC[C@@H](C)C/C=C/[C@H]3[C@@H]1O [cytochalasin B]
A549 or CoLo-357 cells
  Effect of inhibitor on liposome accumulation/binding: elusive effects

## COC(=O)Nc1nc2ccc(C(=O)c3cccs3)cc2[nH]1 [nocodazole]
A549 or CoLo-357 cells
  Effect of inhibitor on liposome accumulation/binding: elusive effects

## Methyl-β-cyclodextrin
A549 or CoLo-357 cells; in the range of concentrations required for the inhibitory studies
  Cell death caused by inhibitor: > 50%
